Calls of active or inactive are those of the source.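 How the source made its calls, unless noted: active means viability at or under a set limit in both replicates, limit being median viability minus 3 SD (cut at about 48% in these data, passing the limit was not always enough); inconclusive means at or under the limit in just one replicate; inactive means at or above the limit in both replicates.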
Legend:
[1] = target: Pantothenate synthetase (Mycobacterium tuberculosis (strain ATCC 25618 / H37Rv)) (UniProt P9WIL5); assay: Recombinant Mtb pantothenate synthetase (PanC) inhibitors, coupled enzyme, confirmatory (AID 375; call rule not given here;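 further: 0% = full reaction with vehicle and 100% = no enzyme background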); conditions: coupled enzyme assay; at 10 µM, stronger effect = higher value
[2] = reducers of endogenous Her2 protein level, primary screen, SKBR3 breast tumor cells, AlphaScreen, ATP viability (AID 461;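 active means Her2 level under about 52% in both replicate screens, with viability over 70% of control, limit read from the data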;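 on Her2 level: lower value means less Her2 protein in the cells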;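 on viability: percent of carrier control wells set as 100% viability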); conditions: 18-24 h, measured here: SKBR3 viability, ATP luminescence, at 10 µM
[3] = target: Receptor tyrosine-protein kinase erbB-2 (Homo sapiens) (UniProt P04626); assay: as above; conditions: 18-24 h, at 10 µM, stronger effect = lower value
[4] = SK-BR-3 cell growth inhibitors, pilot screen, 24 h, human (AID 572;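 active means viability at or below 10% of carrier control in both of two separate runs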;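 further: compound exposure lasted between 18 and 24 h rather than exactly 24 h; 100% = carrier-treated control wells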); conditions: SK-BR-3 viability, CellTiter-Glo luminescence, at 10 µM, stronger effect = lower value
[5] = HUVEC growth inhibition – cell-based, human, primary screen (AID 575;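 active means viability at or below 30% in both replicate assays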;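 further: 100% = median of untreated cell wells with 0.1% DMSO on each plate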); conditions: HUVEC proliferation, CellTiter-Glo luminescence, 72 h; at 10 µM; stronger effect = lower value
Procedure, shortened: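 material = primary HUVEC, no more than 12 passages | input = 1250 cells per well | controls = vehicle and MePR control wells | measured by = CTG luminescence | times = 72 h compound incubation | format = collagen-coated 384-well format | read-out = % viability vs DMSO wells | doses = single 10 µM dose, 0.1% DMSO, from 5x medium stock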

[6] = growth inhibitors of H69AR lung tumor, primary screen, human, duplicate replicates (AID 580); conditions: H69AR lung tumor cells viability, ATP luminescence, 72 h; at 10 µM; stronger effect = lower value;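 further: 100% = mean luminescence of untreated wells and 0% = no signal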
[7] = reversal of MRP1-mediated doxorubicin resistance, pilot screen, H69AR cells, doxorubicin co-treatment (AID 601;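 active means viability loss from added drug above about 55%, and viability with drug at most 40%, in both replicates, limit read from the data, passing the limit was not always enough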); conditions: CellTiter-Glo, 72 h, at 10 µM; for differential viability (reversal): stronger effect = higher value
[8] = 384-well plate pilot, post-Golgi transport modulator project, inhibition of yeast transport mutant growth (AID 636; in the data active means inhibition above about 31%); conditions: absorbance 615 nm, about 18 h, stronger effect = higher value
[9] = growth suppression of yeast trafficking mutant, preliminary HTS, modulators of trafficking downstream of Golgi apparatus project, 1536-format plate, OD 615 nm (AID 637; in the data active means inhibition above about 30%); conditions: yeast transport mutant growth, absorbance 615 nm, 18 h; stronger effect = higher value
[10] = H69AR cells + 2 uM doxorubicin, measured here: viability with 2 uM doxorubicin, stronger effect = lower value
[11] = H69AR cells, compound alone cytotoxicity

Pantothenate synthetase (Mycobacterium tuberculosis (strain ATCC 25618 / H37Rv)), sequence (P9WIL5 whole entry, looked up): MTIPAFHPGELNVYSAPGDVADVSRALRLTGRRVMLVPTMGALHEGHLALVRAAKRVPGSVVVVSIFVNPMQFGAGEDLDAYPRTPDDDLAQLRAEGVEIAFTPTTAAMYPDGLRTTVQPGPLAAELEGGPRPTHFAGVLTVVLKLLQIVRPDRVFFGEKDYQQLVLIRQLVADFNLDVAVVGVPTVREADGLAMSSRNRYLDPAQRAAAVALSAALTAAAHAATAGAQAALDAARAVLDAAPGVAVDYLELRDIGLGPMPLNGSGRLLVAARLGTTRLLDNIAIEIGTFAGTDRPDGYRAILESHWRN
Receptor tyrosine-protein kinase erbB-2 (Homo sapiens), sequence (P04626 whole entry, looked up): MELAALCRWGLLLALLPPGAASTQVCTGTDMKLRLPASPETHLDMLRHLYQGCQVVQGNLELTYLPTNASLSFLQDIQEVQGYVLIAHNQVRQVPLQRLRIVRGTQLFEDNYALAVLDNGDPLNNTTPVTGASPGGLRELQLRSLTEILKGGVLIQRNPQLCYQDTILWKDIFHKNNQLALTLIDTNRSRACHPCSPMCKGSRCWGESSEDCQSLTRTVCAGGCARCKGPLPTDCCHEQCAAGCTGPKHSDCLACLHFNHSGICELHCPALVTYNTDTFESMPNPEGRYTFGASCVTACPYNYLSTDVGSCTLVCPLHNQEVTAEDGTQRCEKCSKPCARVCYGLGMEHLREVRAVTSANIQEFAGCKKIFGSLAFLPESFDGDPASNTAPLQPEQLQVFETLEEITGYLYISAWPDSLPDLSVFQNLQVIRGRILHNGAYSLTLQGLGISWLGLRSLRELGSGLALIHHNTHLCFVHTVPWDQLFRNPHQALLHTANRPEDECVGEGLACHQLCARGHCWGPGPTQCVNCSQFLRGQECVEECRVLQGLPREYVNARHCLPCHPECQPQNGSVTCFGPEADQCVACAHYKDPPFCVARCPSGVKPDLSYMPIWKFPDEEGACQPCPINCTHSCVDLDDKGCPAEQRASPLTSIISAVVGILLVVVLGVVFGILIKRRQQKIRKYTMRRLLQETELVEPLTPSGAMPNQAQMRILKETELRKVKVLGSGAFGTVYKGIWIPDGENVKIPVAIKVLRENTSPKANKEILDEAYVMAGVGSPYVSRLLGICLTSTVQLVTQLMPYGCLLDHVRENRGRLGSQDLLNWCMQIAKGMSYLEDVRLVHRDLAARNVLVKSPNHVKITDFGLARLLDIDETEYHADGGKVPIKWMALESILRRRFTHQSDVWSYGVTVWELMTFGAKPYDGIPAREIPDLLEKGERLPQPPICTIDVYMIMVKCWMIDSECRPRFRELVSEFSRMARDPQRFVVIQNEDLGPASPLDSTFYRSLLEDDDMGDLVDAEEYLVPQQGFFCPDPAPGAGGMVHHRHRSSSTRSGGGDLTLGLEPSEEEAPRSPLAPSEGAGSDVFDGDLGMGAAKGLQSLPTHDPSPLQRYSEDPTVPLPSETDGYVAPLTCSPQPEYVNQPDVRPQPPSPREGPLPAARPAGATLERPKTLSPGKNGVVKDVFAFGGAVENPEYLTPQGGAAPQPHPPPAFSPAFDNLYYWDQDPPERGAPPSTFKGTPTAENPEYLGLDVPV

SMILES | inhibition [1] | viability [2] [%] | Her2 level [3] | viability [4] | viability [5] | viability [6] | differential viability (reversal) ([7]; H69AR cells + 2 uM doxorubicin) | viability [7, 10] [%] | viability [7, 11] [%] | inhibition [8] | inhibition [9]
CCN1CCN(Cc2cc(Br)cc(OC)c2O)CC1 | 7% (inactive) | 93.5 | 114% (inactive) | 93.5% (inactive) | 110% (inactive) | 94.2% (inactive) | -2.88% (inactive) | 97.1 | 94.2 | -3.2% (inactive) | -6.19% (inactive)
O=c1[nH]c(=O)n(-c2ccc(F)cc2)c(O)c1C=Nc1ccccc1N1CCCC1 | 8% (inactive) | 97.5 | 105% (inactive) | 97.5% (inactive) | 73.9% (inactive) | 61.3% (inactive) | -6.94% (inactive) | 68.2 | 61.3 | -3.55% (inactive) | 3% (inactive)
Cc1ccc(C)c(C2(O)CC(C)N(C)CC2C)c1 (stereo not given) | 0% (inactive) | 110 | 103% (inactive) | 110% (inactive) | 94.9% (inactive) | 102% (inactive) | 10.4% (inactive) | 91.7 | 102 | -1.32% (inactive) | -2.7% (inactive)
CC(=O)[C@@]1(O)CC[C@H]2[C@@H]3CC=C4C[C@@H](O)CC[C@]4(C)[C@H]3CC[C@@]21C | 0% (inactive) | – | – | 89% (inactive) | 84.6% (inactive) | 89.8% (inactive) | 5.5% (inactive) | 84.3 | 89.8 | -0.26% (inactive) | 4.33% (inactive)
CC(=NCCCO)c1c(O)n(Cc2ccccc2)c(=O)[nH]c1=O | 0% (inactive) | 95 | 94% (inactive) | 95% (inactive) | 98.6% (inactive) | 94.4% (inactive) | 4.15% (inactive) | 90.2 | 94.4 | -4.61% (inactive) | 3.67% (inactive)
CC[N+]1(C)CCCC(OC(=O)C(O)(c2ccccc2)c2ccccc2)C1 (stereo not given) | 0% (inactive) | – | – | 81% (inactive) | 76.8% (inactive) | 101% (inactive) | 11.1% (inactive) | 89.6 | 101 | -5.71% (inactive) | -3.67% (inactive)
O=C(NCc1ccccn1)c1ccccc1Cl | 0% (inactive) | 91.5 | 76.5% (inactive) | 91.5% (inactive) | 91.2% (inactive) | 98% (inactive) | 16.5% (inactive) | 81.5 | 98 | -7.95% (inactive) | 0.63% (inactive)
COC1=CC(=O)OC(/C=C/c2ccccc2)C1 (stereo not given) | 0% (inactive) | – | – | 124% (inactive) | 96.6% (inactive) | 87.6% (inactive) | 2.78% (inactive) | 84.8 | 87.6 | -1.56% (inactive) | -4.5% (inactive)
CN1CCN(c2c[nH]c(=O)[nH]c2=O)CC1 | 0% (inactive) | – | – | 110% (inactive) | 90.6% (inactive) | 96.7% (inactive) | 5.06% (inactive) | 91.6 | 96.7 | -7.53% (inactive) | -6.29% (inactive)
OC(CNC1CCCCC1)c1ccccc1 (stereo not given) | 7% (inactive) | – | – | 104% (inactive) | 111% (inactive) | 98% (inactive) | 12.3% (inactive) | 85.7 | 98 | -2.67% (inactive) | -2.55% (inactive)
Cc1ccc(-n2c(O)c(C=NCCN3CCOCC3)c(=O)[nH]c2=O)cc1 | 3% (inactive) | 124 | 96.5% (inactive) | 124% (inactive) | 93.4% (inactive) | 102% (inactive) | 8.65% (inactive) | 93.5 | 102 | -5.2% (inactive) | 2.26% (inactive)
OCC12COC3c4ccccc4C(OC1)N32 (stereo not given) | 0% (inactive) | 110 | 118% (inactive) | 110% (inactive) | 94% (inactive) | 97.3% (inactive) | 4.61% (inactive) | 92.7 | 97.3 | -5.47% (inactive) | -5.81% (inactive)
CC(C)(C)C(O)C(Oc1ccc(Cl)cc1)n1cncn1 (stereo not given) | 9% (inactive) | 86.5 | 83.5% (inactive) | 86.5% (inactive) | 88.2% (inactive) | 87.2% (inactive) | 5.54% (inactive) | 81.7 | 87.2 | -4.46% (inactive) | 94% (active)
COc1ccccc1OCCCn1cc(C(=O)c2ccco2)c2ccccc21 | 0% (inactive) | 106 | 96% (inactive) | 106% (inactive) | 74.9% (inactive) | 77.5% (inactive) | -5.27% (inactive) | 82.7 | 77.5 | -4.73% (inactive) | -5.33% (inactive)
Cc1ccc(O)c(CN2CCN(c3ccccc3)CC2)c1 | 13% (inactive) | 94 | 88.5% (inactive) | 94% (inactive) | 101% (inactive) | 85.5% (inactive) | 11.5% (inactive) | 74 | 85.5 | -8.38% (inactive) | 1.33% (inactive)

From PubChem BioAssay
